Experimental data: ChEMBL document CHEMBL3112565, “Identification of small molecule sphingomyelin synthase inhibitors” (Eur J Med Chem, 2014)
Calls of active or inactive are those of the source. The rule behind the calls is not given here.

Assays:
[1] = target: T1, Phosphatidylcholine:ceramide cholinephosphotransferase 2 (Homo sapiens, UniProt Q8NHU3); experiment: Inhibition of SMS2 (unknown origin) expressed in H5 insect cells using C6-NBD-Cer as substrate after 1 hr
T1 sequence (Q8NHU3 whole entry): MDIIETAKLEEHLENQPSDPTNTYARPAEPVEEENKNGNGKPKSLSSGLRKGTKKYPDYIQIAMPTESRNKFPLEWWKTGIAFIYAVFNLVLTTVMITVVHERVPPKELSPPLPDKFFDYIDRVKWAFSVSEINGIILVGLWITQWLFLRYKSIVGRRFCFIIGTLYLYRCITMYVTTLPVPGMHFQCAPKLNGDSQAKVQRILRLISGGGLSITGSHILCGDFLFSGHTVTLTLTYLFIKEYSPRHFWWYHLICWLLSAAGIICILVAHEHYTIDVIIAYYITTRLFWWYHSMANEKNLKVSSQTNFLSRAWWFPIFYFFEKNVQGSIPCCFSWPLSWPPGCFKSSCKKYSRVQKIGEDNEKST
Method in brief: (§1)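 SMS2 came from homogenate of H5 insect cells overexpressing it, prepared at 50 mg pellet/mL in 0.25 M sucrose, 50 mM Tris-HCl pH 7.4, 1 mM EDTA and spun at 12,000 rpm for 10 min. The enzyme (2 µg total protein) was preincubated with inhibitor for 30 min at 37 °C in 10 mM HEPES pH 7.4, 3 mM MnCl2, 0.3% BSA. Reaction was started with 1.01 mM C6-NBD-Cer plus DMPC in DMSO and run 1 h at 37 °C. Product was quantified by HPLC as for SMS.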

[2] = Inhibition of sphingomyelin synthase in ICR mouse liver homogenates using C6-NBD-Cer as substrate after 2 hrs; assay type: tissue-based
Method in brief: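 Enzyme was the 12,000 rpm supernatant of ICR mouse liver homogenized at 300 mg/mL in 0.25 M sucrose, 50 mM Tris-HCl pH 7.4, 1 mM EDTA; 2 µg protein per assay. Preincubated with inhibitor 30 min at 37 °C in 10 mM HEPES pH 7.4, 3 mM MnCl2, 0.3% BSA. C6-NBD-ceramide and DMPC were then added and the reaction ran 2 h at 37 °C before ethanol quench. C6-NBD-SM was measured by C18 HPLC with fluorescence detection (ex 475/em 525 nm). IC50 from five inhibitor concentrations, triplicate, log[inhibitor] vs response fit.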

[3] = target: T1, Phosphatidylcholine:ceramide cholinephosphotransferase 2; experiment: Inhibition of SMS2 (unknown origin) expressed in H5 insect cells using C6-NBD-Cer as substrate at 100 uM after 1 hr; method in brief: as §1
[4] = tested on: Mus musculus; experiment: Inhibition of sphingomyelin synthase in ICR mouse assessed as decrease of sphingomyelin level in plasma at 6 mg/kg, iv after 2 hrs; assay type: functional, organism-based; set-up: dose 6 mg/kg
Method in brief: (§2)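 Female ICR mice (about 25 g), n=5 per group, received 150 µg (6 mg/kg) in 15 µL DMSO plus 185 µL PBS pH 7.4, given i.v. or i.p.; controls got vehicle i.v. Blood was taken from the eye after 2 h and frozen in liquid nitrogen. Plasma ceramide and sphingomyelin were measured by mass spectrometry. Groups compared by Student's t-test.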

[5] = Cytotoxicity against human HuH7 cells assessed as cell viability after 17 hrs by MTT assay; assay type: cell-based, Huh-7
Method in brief: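 Huh-7 cells exposed to a range of concentrations for 17 h, then viability read by MTT. CC50 is the concentration giving 50% inhibition relative to vehicle (0.25% DMSO). Quintuplicate samples; mean of at least two independent tests.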

[6] = tested on: Mus musculus; experiment: Inhibition of sphingomyelin synthase in ICR mouse assessed as increase of ceramide level in plasma at 6 mg/kg, iv after 2 hrs; assay type: functional, organism-based; set-up: dose 6 mg/kg; method in brief: as §2
[7] = tested on: Mus musculus; experiment: Inhibition of sphingomyelin synthase in ICR mouse assessed as increase of ceramide level in plasma at 6 mg/kg, ip after 2 hrs; assay type: functional, organism-based; set-up: dose 6 mg/kg; method in brief: as §2
[8] = tested on: Mus musculus; experiment: Inhibition of sphingomyelin synthase in ICR mouse assessed as decrease of sphingomyelin level in plasma at 6 mg/kg, ip after 2 hrs; assay type: functional, organism-based; set-up: dose 6 mg/kg; method in brief: as §2
[9] = Inhibition of sphingomyelin synthase (unknown origin) by cell based assay; conditions: Homo sapiens
[10] = Inhibition of sphingomyelin synthase (unknown origin); set-up: species or system Homo sapiens
[11] = target: Sphingomyelin synthase (Mus musculus); experiment: Inhibition of SMS in ICR mouse liver homogenate using C6-NBD-Cer as substrate after 2 hrs
[12] = Half life in saline solution at 24 degC; assay type: ADME

**Q.** With N#CC(NCc1ccco1)c1ccccc1OCc1ccccc1 (centres undefined) as the compound, how does the IC50 [1] read?
**A.** 71 µM

**Q.** For N#CC(Nc1ccc(C(N)=O)cc1)c1ccccc1OCc1ccccc1 (centres undefined), which IC50 [1] is on record?
**A.** 80.5 µM

**Q.** And the IC50 [2]?
**A.** 196 µM

**Q.** With Cc1ccc(NC(C#N)c2ccccc2OCc2ccccc2)cc1 (centres undefined) as the compound, how does the IC50 [1] read?
**A.** 20.8 µM

**Q.** For c1ccc(COc2ccccc2CNc2ccccc2)cc1, which IC50 [3] is on record?
**A.** Not Active

**Q.** Which results are given for COc1ccccc1NC(C#N)c1ccccc1OCc1ccccc1 (centres undefined)?
**A.** IC50 [1]: 12.4 µM; IC50 [2]: 35.8 µM

**Q.** With N#CC(Nc1ccc(Cl)cc1)c1ccccc1OCc1ccccc1 (centres undefined) as the compound, how does the IC50 [1] read?
**A.** 22.5 µM

**Q.** And the IC50 [2]?
**A.** 93.9 µM

**Q.** With Cc1cccc(C)c1NC(C#N)c1ccccc1OCc1ccccc1 (centres undefined) as the compound, how does the IC50 [1] read?
**A.** 31.5 µM

**Q.** With N#CC(Nc1ccccc1)c1ccccc1OCc1ccccc1 (centres undefined) as the compound, how does the inhibition [4] read?
**A.** Active

**Q.** And the IC50 [1]?
**A.** 13.5 µM

**Q.** And the CC50 at 17 h [5]?
**A.** 245 µM

**Q.** And the inhibition [6]?
**A.** Active

**Q.** What about the IC50 [2] of the same compound?
**A.** 24.5 µM

**Q.** And the inhibition [7]?
**A.** Active

**Q.** And the inhibition [8]?
**A.** Active

**Q.** Which IC50 [3] does the source give for N#CC(Nc1ccccc1)c1ccccc1 (centres undefined) here?
**A.** Not Active

**Q.** Which IC50 [1] does the source give for N#CC(Nc1ccc(O)cc1)c1ccccc1OCc1ccccc1 (centres undefined) here?
**A.** 24.4 µM

**Q.** With COc1cccc(NC(C#N)c2ccccc2OCc2ccccc2)c1 (centres undefined) as the compound, how does the IC50 [3] read?
**A.** Not Active

**Q.** Which IC50 [1] does the source give for N#CC(Nc1ccccc1)c1cccc(OCc2ccccc2)c1 (centres undefined) here?
**A.** 50.7 µM

**Q.** With N#Cc1ccccc1NC(C#N)c1ccccc1OCc1ccccc1 (centres undefined) as the compound, how does the IC50 [1] read?
**A.** 20.3 µM

**Q.** With S=C(S)OC1CC2CC1C1CCCC21 (centres undefined) as the compound, how does the IC50 [1] read?
**A.** 224 µM

**Q.** What about the EC50 [9] of the same compound?
**A.** 90 µM

**Q.** What about the IC50 [2] of the same compound?
**A.** 402 µM

**Q.** And the IC50 [10]?
**A.** 375 µM

**Q.** Which IC50 [3] does the source give for c1ccc(COc2ccccc2C(Nc2ccccc2)c2nnn[nH]2)cc1 (centres undefined) here?
**A.** Not Active

**Q.** Which IC50 [1] does the source give for NC(=O)C(Nc1ccccc1)c1ccccc1OCc1ccccc1 (centres undefined) here?
**A.** 135 µM

**Q.** With N#CC1c2ccccc2OC(c2ccccc2O)N1c1ccccc1 (centres undefined) as the compound, how does the IC50 [11] read?
**A.** 75 µM

**Q.** Which IC50 [3] does the source give for N#CC(Nc1ccccc1)c1ccc(OCc2ccccc2)cc1 (centres undefined) here?
**A.** Not Active

**Q.** With S=C(OC1CC2CC1C1CCCC21)[S][K] (centres undefined) as the compound, how does the half-life [12] read?
**A.** 19.5 min

**Q.** For COc1ccc(NC(C#N)c2ccccc2OCc2ccccc2)cc1 (centres undefined), which IC50 [1] is on record?
**A.** 48.1 µM

**Q.** With O=C(C(c1ccccc1)c1ccccc1)N1CCN(CC(O)COc2cccc3ncccc23)CC1 (centres undefined) as the compound, how does the IC50 [10] read?
**A.** > 500 µM

**Q.** Which results are given for N#CC(Nc1ccccc1Cl)c1ccccc1OCc1ccccc1 (centres undefined)?
**A.** IC50 [1]: 15.8 µM; IC50 [2]: 90.8 µM

**Q.** With N#CC(Nc1ccccc1O)c1ccccc1OCc1ccccc1 (centres undefined) as the compound, how does the IC50 [1] read?
**A.** 19 µM

**Q.** For N#CC(Nc1cccnc1)c1ccccc1OCc1ccccc1 (centres undefined), which IC50 [1] is on record?
**A.** 35 µM

**Q.** Which IC50 [1] does the source give for N#CC(Nc1ccccc1[N+](=O)[O-])c1ccccc1OCc1ccccc1 (centres undefined) here?
**A.** 27.4 µM

**Q.** Which IC50 [1] does the source give for Cc1ccccc1NC(C#N)c1ccccc1OCc1ccccc1 (centres undefined) here?
**A.** 67.2 µM
